From ChEMBL document CHEMBL1126281, “Synthesis and dopaminergic activity of some 3-(1,2,3,6-tetrahydro-1-pyridylalkyl)indoles. A novel conformational model to explain structure-activity relationships” (J Med Chem, 1992)

Columns and labels:
Rattus norvegicus [1] = test: Evaluated in vivo for its ability to induce contralateral rotational behavior in rats with unilateral, 6-hydroxy DA induced lesions of the substantia nigra at 3 mg/kg dosage orally; assay type: functional; details: route oral
In short: (§1)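 Rats given a unilateral 6-hydroxydopamine injection into the substantia nigra (8 μg per rat) at least 1 month earlier. Drug was given orally or subcutaneously and contralateral turns were recorded. Totals are cumulative at 1 h or 2 h after dosing, reported as means ± SEM with n = 3-6 rats.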

D(2) dopamine receptor [2] = biological target: T1, D(2) dopamine receptor (Rattus norvegicus, UniProt P61169); test: Evaluated for its ability to displace tritiated receptor ligand in rat striatal membranes 3[H]spiperone, a dopamine antagonist; assay type: functional, cell membranes, Striatum, Membrane
D(2) dopamine receptor [3] = biological target: T1, D(2) dopamine receptor; test: Evaluated for its ability to displace tritiated receptor ligand in rat striatal membranes [3H]ADTN, a dopamine agonist; assay type: functional, cell membranes, Striatum, Membrane
D(2) dopamine receptor [4] = biological target: T1, D(2) dopamine receptor; test: Compound was evaluated for its ability to displace tritiated receptor ligand in rat striatal membranes 3[H]spiperone, a dopamine antagonist; assay type: functional, cell membranes, Striatum, Membrane
In short: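 Rat striatal membranes (0.3–1.0 mg protein/mL) with 0.1 nmol/l [³H]spiperone in 50 mmol Tris/HCl, pH 7.7, plus 0.1% ascorbic acid. Incubated 15 min at 37 °C, stopped by rapid filtration and three ice-cold washes. Nonspecific binding was defined with 1 μmol/L (+)-butaclamol. Values are means ± SD of 2-4 independent determinations, with triplicates per concentration.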

Rattus norvegicus [5] = test: Compound was evaluated for D2 dopaminergic activity measured as total contralateral turns after 1 hr at a dose of 3 mg/kg peroral administration.; assay type: functional; details: route oral; in short: as §1
Rattus norvegicus [6] = test: compound was evaluated for increase striatal acetyl choline (AcCh) concentration in intact rat administered subcutaneously.; assay type: functional; details: sc
Rattus norvegicus [7] = test: Compound was evaluated for D2 dopaminergic activity measured as total contralateral turns after 1 hr at a dose of 0.03 mg/kg administered subcutaneously.; assay type: functional; details: route subcutaneous; in short: as §1
Rattus norvegicus [8] = test: Compound was evaluated for D2 dopaminergic activity measured as total contralateral turns after 2 hr at a dose of 0.03 mg/kg administered subcutaneously.; assay type: functional; details: route subcutaneous; in short: as §1
Rattus norvegicus [9] = test: Compound was evaluated for D2 dopaminergic activity measured as total contralateral turns after 2 hr at a dose of 1 mg/kg peroral administration.; assay type: functional; details: route oral; in short: as §1
Rattus norvegicus [10] = test: Compound was evaluated for D2 dopaminergic activity measured as total contralateral turns after 2 hr at a dose of 0.3 mg/kg peroral administration.; assay type: functional; details: route oral; in short: as §1
Rattus norvegicus [11] = test: Compound was evaluated for D2 dopaminergic activity measured as total contralateral turns after 1 hr at a dose of 0.3 mg/kg peroral administration.; assay type: functional; details: route oral; in short: as §1
Rattus norvegicus [12] = test: Compound was evaluated for D2 dopaminergic activity measured as total contralateral turns after 2 hr at a dose of 0.1 mg/kg administered subcutaneously.; assay type: functional; details: route subcutaneous; in short: as §1
Rattus norvegicus [13] = test: Compound was evaluated for D2 dopaminergic activity measured as total contralateral turns after 1 hr at a dose of 0.1 mg/kg peroral administration.; assay type: functional; details: route oral; in short: as §1
Rattus norvegicus [14] = test: Compound was evaluated for D2 dopaminergic activity measured as total contralateral turns after 1 hr at a dose of 0.1 mg/kg administered subcutaneously.; assay type: functional; details: route subcutaneous; in short: as §1
Rattus norvegicus [15] = test: Compound was evaluated for D2 dopaminergic activity measured as total contralateral turns after 1 hr at a dose of 1 mg/kg peroral administration.; assay type: functional; details: route oral; in short: as §1
Rattus norvegicus [16] = test: Compound was evaluated for D2 dopaminergic activity measured as total contralateral turns after 2 hr at a dose of 0.1 mg/kg peroral administration.; assay type: functional; details: route oral; in short: as §1
Rattus norvegicus [17] = test: Compound was evaluated for D2 dopaminergic activity measured as total contralateral turns after 2 hr at a dose of 3 mg/kg peroral administration.; assay type: functional; details: route oral; in short: as §1
Rattus norvegicus [18] = test: Compound was evaluated for increase striatal acetyl choline (AcCh) concentration in intact rat administered subcutaneously.; assay type: functional; details: sc
Rattus norvegicus [19] = test: Compound was evaluated for D2 dopaminergic activity measured as total contralateral turns expressed as mean after 2 hr at a dose of 1 mg/kg peroral administration; assay type: functional; details: route oral; in short: as §1
Rattus norvegicus [20] = test: Compound was evaluated for D2 dopaminergic activity measured as total contralateral turns expressed as mean after 1 hr at a dose of 0.3 mg/kg administered subcutaneously; assay type: functional; details: route subcutaneous; in short: as §1
Rattus norvegicus [21] = test: Compound was evaluated for D2 dopaminergic activity measured as total contralateral turns expressed as mean after 1 hr at a dose of 0.1 mg/kg administered subcutaneously; assay type: functional; details: route subcutaneous; in short: as §1
Rattus norvegicus [22] = test: Compound was evaluated for D2 dopaminergic activity measured as total contralateral turns expressed as mean after 1 hr at a dose of 1 mg/kg peroral administration; assay type: functional; details: route oral; in short: as §1
Rattus norvegicus [23] = test: Compound was evaluated for D2 dopaminergic activity measured as total contralateral turns expressed as mean after 2 hr at a dose of 0.1 mg/kg administered subcutaneously; assay type: functional; details: route subcutaneous; in short: as §1
D(2) dopamine receptor [24] = biological target: T1, D(2) dopamine receptor; test: Compound was evaluated for its ability to displace tritiated receptor ligand in rat striatal membranes [3H]ADTN, a dopamine agonist; assay type: functional, cell membranes, Striatum, Membrane
Rattus norvegicus [25] = test: Compound was evaluated for D2 dopaminergic activity measured as total contralateral turns expressed as mean after 1 hr at a dose of 3 mg/kg peroral administration.; assay type: functional; details: route oral; in short: as §1
Rattus norvegicus [26] = test: Compound was evaluated for D2 dopaminergic activity measured as total contralateral turns expressed as mean after 2 hr at a dose of 0.3 mg/kg peroral administration.; assay type: functional; details: route oral; in short: as §1
Rattus norvegicus [27] = test: Compound was evaluated for D2 dopaminergic activity measured as total contralateral turns expressed as mean after 2 hr at a dose of 3 mg/kg peroral administration.; assay type: functional; details: route oral; in short: as §1
Rattus norvegicus [28] = test: Compound was evaluated for D2 dopaminergic activity measured as total contralateral turns expressed as mean after 1 hr at a dose of 0.3 mg/kg peroral administration.; assay type: functional; details: route oral; in short: as §1
Rattus norvegicus [29] = test: Compound was evaluated for D2 dopaminergic activity measured as total contralateral turns expressed as mean after 2 hr at a dose of 0.3 mg/kg administered subcutaneously; assay type: functional; details: route subcutaneous; in short: as §1

T1 sequence (P61169 whole entry): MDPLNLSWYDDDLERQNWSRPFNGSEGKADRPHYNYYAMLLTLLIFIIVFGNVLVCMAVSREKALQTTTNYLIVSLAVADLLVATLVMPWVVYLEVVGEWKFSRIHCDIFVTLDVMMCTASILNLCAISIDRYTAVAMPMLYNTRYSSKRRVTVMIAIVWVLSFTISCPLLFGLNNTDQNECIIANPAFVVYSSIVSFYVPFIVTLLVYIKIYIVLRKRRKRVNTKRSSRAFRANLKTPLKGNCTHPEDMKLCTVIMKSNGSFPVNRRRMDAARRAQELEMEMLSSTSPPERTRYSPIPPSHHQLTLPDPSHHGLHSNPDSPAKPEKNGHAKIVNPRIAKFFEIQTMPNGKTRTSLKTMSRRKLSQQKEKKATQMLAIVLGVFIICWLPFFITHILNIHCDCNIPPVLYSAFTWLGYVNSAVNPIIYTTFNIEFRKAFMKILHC

| SMILES | Turns/first hour (Rattus norvegicus [1]) | IC50 (D(2) dopamine receptor [2]) | Ki (D(2) dopamine receptor [3]) | further results |
| --- | --- | --- | --- | --- |
| Oc1ccc2c(CCCCN3CC=C(c4ccccc4)CC3)c[nH]c2c1 | 786 | 8 nM | 2.5 nM |  |
| C1=C(c2ccccc2)CCN(CCCCCCc2c[nH]c3ccccc23)C1 | <100 | 40 nM | 4.3 nM |  |
| Oc1ccc2[nH]cc(CCCCN3CC=C(c4ccccc4)CC3)c2c1 [ROXINDOLE] | 948 |  | 0.88 nM | IC50 (D(2) dopamine receptor [4]): 5.95 nM; Turns (Rattus norvegicus [5]): 926; ED50 (Rattus norvegicus [6]): > 30 mg/kg; Turns (Rattus norvegicus [7]): 399; Turns (Rattus norvegicus [8]): 718; Turns (Rattus norvegicus [9]): 1694; Turns (Rattus norvegicus [10]): 534; Turns (Rattus norvegicus [11]): 397; Turns (Rattus norvegicus [12]): 2246; Turns (Rattus norvegicus [13]): 251; Turns (Rattus norvegicus [14]): 1132; Turns (Rattus norvegicus [15]): 830; Turns (Rattus norvegicus [16]): 287; Turns (Rattus norvegicus [17]): 2010 |
| Clc1ccccc1C1=CCN(CCCCc2c[nH]c3ccccc23)CC1 | <50 | 100 nM | 21 nM |  |
| C1=C(c2ccccc2)CCN(CCCc2c[nH]c3ccccc23)C1 | ~250 | 50 nM | 12 nM |  |
| c1ccc(C2CCN(CCCCc3c[nH]c4ccccc34)CC2)cc1 | <50 | > 100 nM | > 100 nM |  |
| Cn1cc(CCCCN2CC=C(c3ccccc3)CC2)c2ccccc21 | 121 | 100 nM | 15 nM |  |
| Fc1ccc2[nH]cc(CCCCN3CC=C(c4ccccc4)CC3)c2c1 | 552 | 10 nM | 1.6 nM |  |
| Cc1[nH]c2ccccc2c1CCCCN1CC=C(c2ccccc2)CC1 | 318 | 50 nM | 5.4 nM |  |
| Clc1ccc2[nH]cc(CCCCN3CC=C(c4ccccc4)CC3)c2c1 | <50 | 50 nM | 3.1 nM |  |
| C1=C(c2ccccc2)CCN(CCCCCc2c[nH]c3ccccc23)C1 | <50 | 60 nM | 13 nM |  |
| CN1CCc2cccc3c2[C@H]1Cc1ccc(O)c(O)c1-3 [APOMORPHINE] |  |  |  | Turns (Rattus norvegicus [7]): 1268; ED50 (Rattus norvegicus [18]): 0.28 mg/kg |
| C1=CCN(CCCCc2c[nH]c3ccccc23)CC1 | <100 | > 1000 nM | > 1000 nM |  |
| COc1ccc(C2=CCN(CCCCc3c[nH]c4ccccc34)CC2)cc1 | <50 | 700 nM | 41 nM |  |
| Clc1ccc(C2=CCN(CCCCc3c[nH]c4ccccc34)CC2)cc1 | 100 | 100 nM | 46 nM |  |
| COc1ccc2c(CCCCN3CC=C(c4ccccc4)CC3)c[nH]c2c1 | 792 | 9 nM | 1.8 nM |  |
| C1=C(c2ccccc2)CCN(CCc2c[nH]c3ccccc23)C1 | <50 | 100 nM | 81 nM |  |
| COc1ccc2[nH]cc(CCCCN3CC=C(c4ccccc4)CC3)c2c1 | 504 | 20 nM | 4.4 nM |  |
| Fc1ccc(C2=CCN(CCCCc3c[nH]c4ccccc34)CC2)cc1 | <100 | 90 nM | 15 nM |  |
| Fc1ccccc1C1=CCN(CCCCc2c[nH]c3ccccc23)CC1 | 186 | 20 nM | 4 nM |  |
| C1=C(c2ccccc2)CCN(CCCCc2c[nH]c3ccccc23)C1 | 864 | 105 nM |  | Turns (Rattus norvegicus [19]): 412; Turns (Rattus norvegicus [20]): 422; Turns (Rattus norvegicus [21]): 44; Turns (Rattus norvegicus [22]): 201; Turns (Rattus norvegicus [23]): 68; Ki (D(2) dopamine receptor [24]): 6.39 nM; Turns (Rattus norvegicus [25]): 825; Turns (Rattus norvegicus [26]): 236; Turns (Rattus norvegicus [27]): 1731; Turns (Rattus norvegicus [28]): 99; Turns (Rattus norvegicus [29]): 936; ED50 (Rattus norvegicus [18]): > 3 mg/kg |
